Test results reported in publication PMC2874468 (Journal of the American Chemical Society, 2010).
Values joined by “and” are separate entries in the source; they are usually repeats but may differ in a detail not shown here. Identical values can stand only once.

Tests used:
A. aeolicus IspH = target: T1, A. aeolicus IspH (Aquifex aeolicus, UniProt O67625); test: IspH enzyme inhibition assay; type: biochemical
T1 sequence (O67625 1-289): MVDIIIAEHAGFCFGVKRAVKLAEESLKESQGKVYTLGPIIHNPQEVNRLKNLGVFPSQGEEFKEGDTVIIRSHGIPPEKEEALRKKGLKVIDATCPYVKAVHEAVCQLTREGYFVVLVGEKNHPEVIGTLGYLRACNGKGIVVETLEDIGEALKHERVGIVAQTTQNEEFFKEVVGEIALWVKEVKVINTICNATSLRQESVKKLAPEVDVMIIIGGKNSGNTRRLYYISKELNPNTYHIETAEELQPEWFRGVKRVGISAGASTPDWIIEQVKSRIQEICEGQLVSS
In short: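 Ni-NTA-purified recombinant enzyme expressed in E. coli BL-21(DE3). Cluster reconstituted anaerobically with DTT, elemental sulfur and FeCl3 until A410/A280 reached about 0.38. Run anaerobically at room temperature in pH 8.0 Tris·HCl/NaCl/5% glycerol with 0.4 mM dithionite, 2 mM methyl viologen and 72 nM enzyme, across varied HMBPP. Initial rates at 732 nm fitted to Michaelis-Menten.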

IspH = details: cited from earlier work
[1] = target: farnesyl diphosphate synthase; details: read-out: Ki, farnesyl diphosphate synthase inhibition; previous work ref 22; cited from earlier work

| Structure (SMILES) | activity in IspH inhibition (in words) (A. aeolicus IspH) | also measured |
| --- | --- | --- |
| C/C(=C\COP(=O)(O)OP(=O)(O)O)CO [HMBPP, E-4-hydroxy-3-methyl-but-2-enyl diphosphate] |  | Km (A. aeolicus IspH; read-out: KM for HMBPP, reconstituted A. aeolicus IspH, Michaelis-Menten fit): 5 µM and 7 µM |
| N#CCOP(=O)(O)OP(=O)(O)O [compound 15, Cyanomethyl diphosphate] | far less active than their acetylenic counterparts |  |
| O=P(O)(O)OP(=O)(O)O [PPi] |  | IspH inhibition (weak inhibitors) (IspH): ~ 1 mM |
| N#CCCOP(=O)(O)OP(=O)(O)O [compound 16, 2-Cyanoethyl diphosphate] | far less active than their acetylenic counterparts |  |
| Cc1ccc[n+](CC(O)(P(=O)([O-])O)P(=O)(O)O)c1 (stereo not shown) [compound 18] |  | Ki [1]: ~20 nM |
| C#CC(=O)O [propiolic acid] | poor activity |  |
| O=P(O)(O)OP(=O)(O)OCc1ccc(Cl)nc1 [compound 29, (6-Chloropyridin-3-yl)-methyl-diphosphate] | lack of activity |  |
